ChEMBL document CHEMBL1134956, “Relating the structure, activity, and physical properties of ultrashort-acting benzodiazepine receptor agonists” (Bioorg Med Chem Lett, 2002)
≈ marks a conversion by molar mass, not a printed value.

How the values were obtained:
[1] = Aqueous solubility at pH 3 was determined; type: physicochemical
In short: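 Solubility of a saturated sample at pH 3, read by visual inspection or UV assay. The pH 3 value was cross-checked against solubility at other pH values and spectrophotometric pKa values.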

[2] = Binding affinity against rat benzodiazepine (BZD) receptor
Rattus norvegicus [3] = assay: Compound was tested for its initial (rat) loss-of-righting reflex LORR recovery time at a dose of 50 mg/kg; type: functional, organism-based; parameters: dose 50 mg/kg
In short: (§1)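 Rat loss-of-righting-reflex test, after the method of ref 14. The compound is given as a bolus injection in 50% PEG/25% EtOH/25% saline. Initial and total recovery times are recorded in min.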

Rattus norvegicus [4] = assay: Compound was tested for its total (rat) loss-of-righting reflex LORR recovery time at a dose of 50 mg/kg; type: functional, organism-based; parameters: dose 50 mg/kg; in short: as §1
[5] = Selectivity by the ratio of binding affinity of acid to the binding affinity of its ester
Rattus norvegicus [6] = assay: Compound was tested for its initial (rat) loss-of-righting reflex LORR recovery time at a dose of 25 mg/kg; type: functional, organism-based; parameters: dose 25 mg/kg; unit not given here; in short: as §1
Rattus norvegicus [7] = assay: Compound was tested for its total (rat) loss-of-righting reflex LORR recovery time at a dose of 25 mg/kg; type: functional, organism-based; parameters: dose 25 mg/kg; unit not given here; in short: as §1
Rattus norvegicus [8] = assay: Compound was tested for its initial (rat) loss-of-righting reflex LORR recovery time at a dose of 30 mg/kg; type: functional, organism-based; parameters: dose 30 mg/kg; in short: as §1
Rattus norvegicus [9] = assay: Compound was tested for its total (rat) loss-of-righting reflex LORR recovery time at a dose of 30 mg/kg; type: functional, organism-based; parameters: dose 30 mg/kg

SMILES | solubility [1] | Ki [2] | Selectivity [5] | Recovery time (Rattus norvegicus [6]) | Recovery time (Rattus norvegicus [7]) | further results
COC(=O)CC[C@@H]1N=C(c2ccccn2)c2cc(Cl)ccc2NC1=O | 1000 µg/mL (≈ 2.79 mM) | 139 nM | 46 |  |  | Recovery time (Rattus norvegicus [3]): 9 mg/kg; Recovery time (Rattus norvegicus [4]): 16 mg/kg
COC(=O)CC[C@@H]1N=C(c2ccccc2F)c2cc(Cl)ccc2N=C1NCCc1c[nH]cn1 |  | 208 nM |  |  |  | 
COC(=O)CC[C@@H]1N=C(c2ccccn2)c2cc(Cl)ccc2-n2c(C)cnc21 | 13000 µg/mL (≈ 32.9 mM) | 98 nM | 147 | 9 | 11 | 
COC(=O)CC[C@@H]1N=C(c2ccccc2F)c2cc(Cl)ccc2NC1=O | < 3000 µg/mL | 7 nM | 984 | 9 | 24 | 
COC(=O)CC[C@@H]1N=C(c2ccccn2)c2cc(Cl)ccc2-n2c1nc(C)c2C |  | 130 nM | 40 |  |  | 
COC(=O)CC[C@@H]1N=C(c2ccccc2F)c2cc(Cl)ccc2N=C1NCc1ccccc1 |  | 875 nM |  |  |  | 
COC(=O)CC[C@@H]1N=C(c2ccccc2F)c2cc(Cl)ccc2N=C1NCc1ccncc1 |  | 1230 nM |  |  |  | 
CCNC1=Nc2ccc(Cl)cc2C(c2ccccc2F)=N[C@H]1CCC(=O)OC |  | 146 nM |  |  |  | 
COC(=O)CC[C@@H]1N=C(c2ccccc2F)c2cc(Cl)ccc2-n2ccnc21 |  | 7 nM | 64 | 17 | 23 | 
COC(=O)CC[C@@H]1N=C(c2ccccn2)c2cc(Cl)ccc2-n2ccnc21 |  | 79 nM | 176 | 7 | 10 | 
COC(=O)CC[C@@H]1N=C(c2ccccc2F)c2cc(Cl)ccc2-n2c1cnc2C |  | 11 nM | 226 | 20 | 24 | 
COC(=O)CC[C@@H]1N=C(c2ccccc2F)c2cc(Cl)ccc2-n2c(C)cnc21 | < 1000 µg/mL | 8 nM | 74 | 23 | 33 | 
CNC1=Nc2ccc(Cl)cc2C(c2ccccc2F)=N[C@H]1CCC(=O)OC | 13000 µg/mL (≈ 33.5 mM) | 96 nM | 156 | 15 | 22 | 
CNC1=Nc2ccc(Cl)cc2C(c2ccccc2)=[N+]([O-])C1 [CHLORDIAZEPOXIDE] |  | 438 nM |  |  |  | 
Cc1ncc2n1-c1ccc(Cl)cc1C(c1ccccc1F)=NC2 [MIDAZOLAM] | ≥ 8000 µg/mL | 2 nM |  |  |  | Recovery time (Rattus norvegicus [8]): 23 mg/kg; Recovery time (Rattus norvegicus [9]): 121 mg/kg
COC(=O)CC[C@@H]1N=C(c2ccccc2F)c2cc(Cl)ccc2N=C1NCC(C)C |  | 1010 nM |  |  |  | 
COC(=O)CC[C@H]1N=C(c2ccccc2F)c2cc(Cl)ccc2-n2c1cnc2C |  | 3570 nM | 28 |  |  | 
COC(=O)CC[C@@H]1N=C(c2ccccn2)c2cc(Cl)ccc2-n2cc(C)nc21 | 2000 µg/mL (≈ 5.07 mM) | 60 nM | 156 | 13 | 15 | 
COC(=O)CC[C@@H]1N=C(c2ccccc2F)c2cc(Cl)ccc2-n2cc(C)nc21 |  | 7 nM | 156 | 6 | 21 | 
COC(=O)CC[C@@H]1N=C(c2ccccc2F)c2cc(Cl)ccc2N=C1NCCc1ccncc1 |  | 792 nM |  |  |  | 
COC(=O)CC[C@@H]1N=C(c2ccccc2F)c2cc(Cl)ccc2N=C1NCCO |  | 303 nM |  |  |  | 
